Assay outcomes as filed in PubChem.
MDM2 E3 inh: MDM2-luciferase reporter signal enhancers, primary screen, MDM2 E3 ligase inhibitor project, cell-based, luminescence, 1536-well; E3 ubiquitin-protein ligase Mdm2 (Homo sapiens), Q00987; cell-based MDM2 ubiquitination luciferase reporter, 2 h; 0 = plate control, 100 = twice control, blank-subtracted; signal enhancement, % at 5 µM; hit rate 0.11% among 210,000; AID 1230, 2008;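 active = signal enhancement of 30% or more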;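 note: luminescence tracks abundance of the self-degrading MDM2-luciferase fusion protein; higher signal means inhibition of MDM2 E3 ligase activity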
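Assay system: mammalian cells stably expressing self-ubiquitinating, self-degrading MDM2 E3–luciferase fusion. Quantity: 2000 cells in each well. Medium: DMEM culture medium. Compound dosing: single-point 5 µM. Timing: cell settling 4 h, compound treatment 2 h, both 37 °C. Technique: luciferase luminescence. Read-out basis: percent signal gain over controls, blank-subtracted. Benchmarks: plate controls and plate blanks.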
S1P3 antag: S1P3 receptor antagonists, primary screen, cell-based; hit rate 0.27% among 170,000; CHO S1P3 NFAT-BLA reporter, FRET fluorescence, antagonist mode; inhibition, % at 4.98 µM; AID 485, 2006; Sphingosine 1-phosphate receptor 3 (Homo sapiens), Q99500;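 active = inhibition above the plate cutoff, the mean inhibition of test wells on that plate plus 3 SD, cut at about 28% in these data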;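 note: cells challenged with S1P at its EC80 of 0.8 µM; blue over green emission ratio from cleaved BLA substrate after 4 h stimulation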
Target sequence (Q99500 whole entry, looked up): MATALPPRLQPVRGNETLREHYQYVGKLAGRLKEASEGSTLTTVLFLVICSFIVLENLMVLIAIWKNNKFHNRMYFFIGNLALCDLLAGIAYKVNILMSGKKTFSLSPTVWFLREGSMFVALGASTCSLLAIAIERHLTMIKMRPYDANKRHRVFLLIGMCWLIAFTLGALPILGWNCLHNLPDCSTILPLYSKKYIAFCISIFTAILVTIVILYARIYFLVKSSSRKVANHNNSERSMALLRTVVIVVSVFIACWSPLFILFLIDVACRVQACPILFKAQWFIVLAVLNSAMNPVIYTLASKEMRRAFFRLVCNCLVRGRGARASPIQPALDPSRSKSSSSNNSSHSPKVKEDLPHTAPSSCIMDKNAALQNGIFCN
Hsp70 activator: Hsp70 transcriptional activators, primary screen, cell-based, HeLa, Hsp70 promoter luciferase, luminescence, 10 µM; HeLa Hsp70 promoter luciferase reporter; scaled: vehicle 0, proteasome-inhibitor control 100%; activation, % at 10 µM; hit rate 0.04% among 200,000; AID 1203, 2008;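 active = activation above the mean across all tested compounds plus 3 SD, cutoff set per campaign, cut at about 5.5% in these data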
CHOP inhibitor: inhibitors of CHOP promoter induction, primary screen, cell-based, unfolded protein response, luciferase reporter; CHO-K1 CHOP-promoter luciferase, tunicamycin-induced, 15-18 h; inhibition, % at 10 µM; hit rate 3.8% among 220,000; AID 2732, 2010;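 active = compounds that reduced the stress-induced luciferase reporter signal by more than about 70% of percent inhibition, limit read from the data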
Each line names hits and unclear results; the compound was inactive in the other large screens. This is a sample that favours compounds with a hit; in the whole collection about 4% have one here.

C=CCSc1nc(N)c(C(=O)Nc2ccccc2)cc1C#N	CHOP inhibitor 70 (no result: S1P3 antag)
Cc1ccn2c(NC3CCCC3)c(-c3ccccn3)nc2c1	none
COc1ccc(NC(=S)NNc2ccc([N+](=O)[O-])cc2S(=O)(=O)Nc2ccc(C)cc2C)cc1	none
O=S(=O)(Nc1cc(Sc2cccc3cccnc23)c(O)c2ccccc12)c1ccccc1	CHOP inhibitor 101
Fc1ccc(N2CCN(c3nc(-c4ccco4)cc(C(F)(F)F)n3)CC2)cc1	none (no result: S1P3 antag)
O=C(C1CCN(S(=O)(=O)c2ccc(Br)s2)CC1)N1CCc2ccccc21	none (no result: S1P3 antag)
Cc1cc2cc(C)c(NCCNC(=O)c3cccc(F)c3)nc2cc1C	none (no result: MDM2 E3 inh)
COC(=O)/C=C/c1sc2nc(C)cc(C)c2c1N=CN(C)C	none
Cc1ccccc1CN1CCSc2sccc2C1=O	none
O=C(CN1C(=O)/C(=C\c2cccc(Cl)c2)Oc2ccccc21)N1CCN(c2ccccn2)CC1	CHOP inhibitor 100
O=C(NCc1cccnc1)c1cc(-c2ccc(Cl)cc2)oc1C(F)(F)F	none (no result: Hsp70 activator)
CC(=O)Nc1ccc2oc(-c3cc(F)c(F)cc3Cl)nc2c1	CHOP inhibitor 82
O=C(Cc1cn(Cc2cccc(Cl)c2)c2ccccc12)N1CCCCCC1	CHOP inhibitor 76.2
CCC(C)Oc1cc(-c2ccnc(Nc3cccc(Cl)c3)n2)ccn1 (stereo unspecified)	CHOP inhibitor 93 (no result: S1P3 antag, Hsp70 activator)
Cc1ccc(C(=O)CSc2nc3ccccc3c(=O)[nH]2)cc1	none (no result: S1P3 antag)
CC(C)NS(=O)(=O)c1ccc(CCC(=O)Nc2ccc3c(c2)OCO3)cc1	none (no result: S1P3 antag)
O=C(CCN1C(=O)C2C3C=CC(C3)C2C1=O)Nc1ccc(F)cc1 (stereo unspecified)	CHOP inhibitor 86.0
Cc1ccc(N2CCN(C(=O)c3ccccc3Br)CC2)c(C)c1	CHOP inhibitor 87.0
O=C(N/N=C/c1cc([N+](=O)[O-])cc([N+](=O)[O-])c1O)/C(=C\c1cccs1)NC(=O)c1ccccc1	none (no result: MDM2 E3 inh)
Cc1ccc2nc(NC(=O)CCCC(=O)O)sc2c1	CHOP inhibitor 82
Cc1cc(Nc2ccccc2)nc(NCc2ccccc2)n1	none
CCCN1C/C(=C/c2ccc3c(c2)OCO3)C(=O)/C(=C/c2ccc3c(c2)OCO3)C1	CHOP inhibitor 97.2
Cc1cc(NC(=O)COC(=O)[C@H](Cc2c[nH]c3ccccc23)NC(=O)c2ccc(F)cc2)no1	none (no result: S1P3 antag)
CCCc1ccc(C(=O)N2CCN(c3ccccc3OCC)CC2)cc1	CHOP inhibitor 71
O=C(COc1ccc(Cl)cc1Cl)NCCCCc1ccccc1	CHOP inhibitor 85 (no result: S1P3 antag)
Cc1ccc(Nc2c(-c3ccccn3)nc3cc(C)ccn23)cc1	CHOP inhibitor 76
CCN1CCN(c2nc(-c3ccccc3)nc3ccccc23)CC1	none
Cc1sc2ncnc(SCC(=O)NC(C)(C)C)c2c1C	none
CCOc1ccc(C(=O)Nc2cc(-c3nc4ccccc4[nH]3)ccc2Cl)cc1[N+](=O)[O-]	CHOP inhibitor 79
COc1ccc(-c2cc(-c3c(O)c(OC)c4occc4c3OC)[nH]n2)cc1	CHOP inhibitor 86 (no result: S1P3 antag)
Cc1ccc(C(=O)CN2C(=O)c3ccccc3S2(=O)=O)cc1	CHOP inhibitor 87 (no result: Hsp70 activator)
O=C(Nc1nnc(-c2ccc(Cl)cc2)o1)Nc1ccccc1Cl	none (no result: S1P3 antag)
COc1ccc(NC(=S)Nc2cc(C)[nH]n2)cc1Cl	none (no result: MDM2 E3 inh, Hsp70 activator)
CCOC(=O)c1c(C)[nH]c(C(=O)OCC(=O)Nc2cc(C)c(Cl)cc2OC)c1C	none (no result: S1P3 antag)
CN(C)CC(CCC(CN(C)C)C(=O)c1ccccc1)C(=O)c1ccccc1 (stereo unspecified)	CHOP inhibitor 105.7 (no result: Hsp70 activator)
COc1cc2c(cc1OC)C(c1ccc(-c3ccccc3Cl)o1)=NCC2	none (no result: S1P3 antag)
COC(=O)c1cn(N(C)c2ncc(C(F)(F)F)cc2Cl)c(=O)c2ccccc12	none (no result: S1P3 antag)
O=C(Nc1ccncc1)c1cn(-c2ccccc2)nc1-c1cccs1	none (no result: S1P3 antag)
Cc1cccc(C)c1NC(=O)CSc1nc2ccccc2c(=O)[nH]1	CHOP inhibitor 71 (no result: S1P3 antag)
Cc1c(Cl)cnc(NC(=O)CSc2nncs2)c1Cl	none (no result: MDM2 E3 inh)
CCCCN(CC)S(=O)(=O)c1ccc(C(=O)Nc2nnc(COC)o2)cc1	none
CN(C)c1ccc(C(c2nnnn2CCOC(=O)Nc2ccc(Cl)cc2)N2CCOCC2)cc1 (stereo unspecified)	none
COc1ccccc1-c1nnc(NC(=O)c2ccc(S(=O)(=O)N(C)C)cc2)o1	CHOP inhibitor 85
Cc1cc(Cl)ccc1Oc1nc(-c2ccccc2)ncc1S(C)(=O)=O	CHOP inhibitor 79.1 (no result: S1P3 antag)
COc1ccc(N=Nc2cnc(C)nc2-c2ccccc2)cc1	CHOP inhibitor 73 (no result: S1P3 antag)
Cc1ccc(C(=O)NC(=S)N2CCN(C(=O)OC(C)(C)C)CC2)cc1Br	none
O=C(CCc1ccc(S(=O)(=O)N2CCOCC2)cc1)N1CCc2ccccc2C1	none
Cc1nn(-c2nc(-c3ccco3)cc(C(F)(F)F)n2)c(C)c1Br	CHOP inhibitor 73 (no result: S1P3 antag)
Cc1oc(-c2cc(Cl)cc(Cl)c2)cc1C(=O)NCCc1ccccc1	none
COC(=O)c1ccc(NC(=S)N2CCN(Cc3cccc(C)c3)CC2)cc1	CHOP inhibitor 89 (no result: S1P3 antag)
CCC(C(=O)Nc1ccc(C(=O)N2CCCC2)cc1)c1ccccc1 (stereo unspecified)	none
Cn1c(C(C#N)C(=O)Cc2cccc3ccccc23)nc2ccccc21 (stereo unspecified)	CHOP inhibitor 75 (no result: S1P3 antag)
CCOC(=O)C1=C(CC)OC(N)=C(C#N)C1c1ccc(OC)c(C)c1OC (stereo unspecified)	none
c1ccc(-c2nc(-c3cccs3)[nH]c2-c2ccccc2)cc1	CHOP inhibitor 74.4 (no result: S1P3 antag)
Cn1c(SCC(=O)N/N=C/C=C/c2ccco2)nc2ccccc21	none
CC(=O)Nc1cccc(-c2nc3ccccc3c(=O)o2)c1	S1P3 antag 84
CCC(CC)C(=O)Nc1cccc(-c2nc3ccccc3o2)c1	S1P3 antag 61
COC(=O)c1c(-c2cc(OC)c(OC)c(OC)c2)c2ccc(OCc3ccccn3)cc2c(=O)n1-c1ccc(N)cc1	none (no result: MDM2 E3 inh, S1P3 antag, Hsp70 activator)
O=C(N/N=C\c1cc(Cl)ccc1O)c1ccc(S(=O)(=O)N2CCCCC2)cc1	CHOP inhibitor 81
COc1ccc(/C=C2/NC(=O)N(CC(=O)Nc3cccc(C)c3)C2=O)cc1O	none
COc1ccc(CNC(=O)N[C@H](C(=O)O)C(C)C)cc1OC	none (no result: MDM2 E3 inh, Hsp70 activator)
CCOc1cc(/C=N/NC(N)=O)cc(Br)c1OCC(=O)Nc1ccccc1C	none (no result: S1P3 antag)
COc1cc(/C=C2/C(=N)N3OC(C)=CC3=NC2=O)ccc1OC(=O)c1ccco1	MDM2 E3 inh 32
